PMC10582660 (Clinical and Translational Science, 2023)
Values joined by “and” are separate entries in the source; they are usually repeats but may differ in a detail not shown here. Identical values can stand only once.

Legend:
NTCP = biological target: T1, NTCP (Homo sapiens, UniProt Q14973); assay: Raloxifene as a substrate for uptake transporters; type: in vitro ADME; conditions: raloxifene 1, 10 μM, 2, 20 min, two‐fold cutoff
T1 sequence (Q14973 1-349): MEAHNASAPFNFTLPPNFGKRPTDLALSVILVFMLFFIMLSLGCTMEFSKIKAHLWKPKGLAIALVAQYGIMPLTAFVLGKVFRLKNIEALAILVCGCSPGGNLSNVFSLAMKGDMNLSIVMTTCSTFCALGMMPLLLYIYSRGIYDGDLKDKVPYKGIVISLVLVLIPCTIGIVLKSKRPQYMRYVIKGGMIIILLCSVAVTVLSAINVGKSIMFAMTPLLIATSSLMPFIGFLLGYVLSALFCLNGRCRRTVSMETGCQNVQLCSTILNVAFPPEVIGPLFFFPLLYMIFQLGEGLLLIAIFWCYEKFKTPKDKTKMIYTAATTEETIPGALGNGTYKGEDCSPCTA
How it was run: (§1)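 Uptake of test compound (1 and 10 μM, 2 and 20 min) measured in transporter-expressing HEK293 or MDCKII cells or inside-out membrane vesicles. Run with positive-control probe substrates and inhibitors, plus empty-vector or untransfected control cells. Fold-accumulation relative to control cells judged against a two-fold cutoff for substrate status.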

[1] = Follow-up exploratory clinical study: raloxifene stool recovery; type: in vivo, human; conditions: for Raloxifene dose recovery0–48h in stool, geometric mean (CV%): stool 0 to 48 h relative to dose
How it was run: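 Stool collected within 48 h pre-dose and all movements 0–24 and 24–48 h post-dose (water vs acute green tea arms), held at −20°C. Blended with water (1:2.5 by weight), stored at −80°C. Methanol/0.1% formic acid extraction with internal standards. 1×, 10× and 100× dilutions dried, reconstituted, quantified by UHPLC–MS/MS (calibration 0.06–400 nM). Recovery 0–48 h expressed as % of administered dose.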

OATP2B1 = biological target: T2, OATP2B1 (Homo sapiens, UniProt O94956); assay: Raloxifene as a substrate for uptake transporters; type: in vitro ADME; conditions: raloxifene 1, 10 μM, 2, 20 min, two‐fold cutoff
T2 sequence (O94956 1-709): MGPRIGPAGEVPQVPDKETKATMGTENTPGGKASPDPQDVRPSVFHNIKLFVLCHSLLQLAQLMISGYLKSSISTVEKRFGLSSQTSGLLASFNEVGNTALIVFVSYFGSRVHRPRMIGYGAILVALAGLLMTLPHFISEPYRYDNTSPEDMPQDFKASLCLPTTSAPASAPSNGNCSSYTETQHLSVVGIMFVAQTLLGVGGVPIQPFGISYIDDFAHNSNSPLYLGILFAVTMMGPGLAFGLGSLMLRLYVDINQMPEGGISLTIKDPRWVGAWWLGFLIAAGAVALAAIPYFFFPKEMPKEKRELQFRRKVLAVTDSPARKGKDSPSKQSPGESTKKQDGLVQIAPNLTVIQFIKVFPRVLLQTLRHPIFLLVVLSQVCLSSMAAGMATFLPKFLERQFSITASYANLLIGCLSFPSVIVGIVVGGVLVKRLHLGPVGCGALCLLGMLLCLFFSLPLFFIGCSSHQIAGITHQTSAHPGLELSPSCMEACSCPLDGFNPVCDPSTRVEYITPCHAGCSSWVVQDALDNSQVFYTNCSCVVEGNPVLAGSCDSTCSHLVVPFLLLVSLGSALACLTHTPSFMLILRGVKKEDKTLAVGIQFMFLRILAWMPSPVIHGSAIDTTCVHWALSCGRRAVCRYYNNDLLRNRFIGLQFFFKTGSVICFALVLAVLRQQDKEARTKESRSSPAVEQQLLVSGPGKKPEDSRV
How it was run: as §1

OCT2 = biological target: T3, OCT2 (Homo sapiens, UniProt O15244); assay: Raloxifene as a substrate for uptake transporters; type: in vitro ADME; conditions: raloxifene 1, 10 μM, 2, 20 min, two‐fold cutoff
T3 sequence (O15244 1-555): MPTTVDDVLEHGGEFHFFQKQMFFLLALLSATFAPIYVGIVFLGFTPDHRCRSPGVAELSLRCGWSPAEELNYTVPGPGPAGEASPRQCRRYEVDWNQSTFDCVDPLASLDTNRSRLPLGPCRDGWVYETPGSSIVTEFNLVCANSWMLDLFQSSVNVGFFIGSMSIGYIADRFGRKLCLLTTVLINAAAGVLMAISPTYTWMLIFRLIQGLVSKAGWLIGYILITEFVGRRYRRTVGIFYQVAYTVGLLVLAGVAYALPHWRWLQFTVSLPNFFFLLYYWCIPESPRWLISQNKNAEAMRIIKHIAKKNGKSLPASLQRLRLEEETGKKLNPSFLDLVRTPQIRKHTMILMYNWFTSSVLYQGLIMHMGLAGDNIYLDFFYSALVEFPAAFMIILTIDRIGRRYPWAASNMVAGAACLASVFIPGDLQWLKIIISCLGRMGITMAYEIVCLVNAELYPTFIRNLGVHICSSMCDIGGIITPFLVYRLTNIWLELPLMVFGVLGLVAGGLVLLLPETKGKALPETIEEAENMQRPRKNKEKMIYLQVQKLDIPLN
How it was run: as §1

[2] = after oral administration; cited from earlier work
OCT1 = biological target: T4, OCT1 (Homo sapiens, UniProt O15245); assay: Raloxifene as a substrate for uptake transporters; type: in vitro ADME; conditions: raloxifene 1, 10 μM, 2, 20 min, two‐fold cutoff
T4 sequence (O15245 1-554): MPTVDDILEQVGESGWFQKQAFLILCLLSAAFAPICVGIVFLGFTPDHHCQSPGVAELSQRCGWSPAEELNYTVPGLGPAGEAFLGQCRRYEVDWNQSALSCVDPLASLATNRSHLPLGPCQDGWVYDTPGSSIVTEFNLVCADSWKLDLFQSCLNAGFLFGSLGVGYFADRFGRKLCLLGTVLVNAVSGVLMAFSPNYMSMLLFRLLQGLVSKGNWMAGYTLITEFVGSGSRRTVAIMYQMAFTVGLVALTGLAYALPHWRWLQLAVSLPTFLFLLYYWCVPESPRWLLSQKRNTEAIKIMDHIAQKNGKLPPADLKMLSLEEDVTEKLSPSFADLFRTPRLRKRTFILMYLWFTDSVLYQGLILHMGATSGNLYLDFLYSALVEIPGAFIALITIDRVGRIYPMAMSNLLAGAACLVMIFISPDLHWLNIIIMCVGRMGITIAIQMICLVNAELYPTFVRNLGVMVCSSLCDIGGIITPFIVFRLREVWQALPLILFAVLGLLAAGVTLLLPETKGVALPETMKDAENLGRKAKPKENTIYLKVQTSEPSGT
How it was run: as §1

- fold‐accumulation (NTCP): 1.14–1.33
- Raloxifene dose recovery0–48h green tea/baseline ratio (90% CI) ([1]; acute green tea vs baseline): 1.05 (0.45–2.43)
- Raloxifene dose recovery0–48h in stool, geometric mean (CV%) ([1]; acute green tea): 10.6 (103) %
- Raloxifene dose recovery0–48h in stool, geometric mean (CV%) ([1]; baseline): 10.1 (115) %
- fold‐accumulation (OATP2B1): 0.82–1.00
- fold‐accumulation (OCT2): 0.90–1.15
- fold‐accumulation (OCT1): 1.13–1.52
SMILES: O=C(c1ccc(OCCN2CCCCC2)cc1)c1c(-c2ccc(O)cc2)sc2cc(O)ccc12 [Raloxifene, raloxifene, reference compound]
- Percentage change in raloxifene stool recovery ([1]; baseline to acute green tea, individual participants): −70% and 440% and −80% and 300% and 10% and −14%
- Raloxifene stool recovery ([1]; baseline, individual participants no. 8, 11, 12, 16, 17, 18): 1.7% and 0.27% and 93.8% and 18.0% and 17.4% and 69.8%
- oral bioavailability [2]: < 2%
